Measurements: the EternaBench riboswitch data

System: MS2 coat protein
Assay: apparent Kd, MS2 coat protein; higher = weaker binding; RNA-MaP array; FMN 200 µM where present
Outline: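 In 100 mM Tris-HCl pH 7.5, 80 mM KCl, 4 mM MgCl2, BSA, DTT, yeast tRNA and Tween-20, SNAP-549-labelled MS2 coat protein was titrated from 0.7 or 1.5 nM, doubling to 3 µM, over designs transcribed by stalled E. coli RNA polymerase on Illumina sequencing-chip clusters. This was done first without ligand, then with ligand held constant. After green signal was normalised to red-channel RNA signal and control-cluster median Fmax, the apparent Kd was taken as the median of filtered per-cluster binding-curve fits.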

[1] = designed as: OFF switch for flavin mononucleotide, no ligand
[2] = ligand present: flavin mononucleotide, designed as: OFF switch for flavin mononucleotide
[3] = designed as: ON switch for flavin mononucleotide, no ligand
[4] = ligand present: flavin mononucleotide, designed as: ON switch for flavin mononucleotide

Sequence	apparent Kd [1]	apparent Kd [2]	apparent Kd [3]	apparent Kd [4]
UUAUUAUAUGAAGGAUAUACUUAACAUGAGGAUCACCCAUGUGGUGUUGUGAGUGAGUGAGUUUAGUAGAAGGUCAAUUCUUUU	425 nM	623 nM	–	–
AUAAUGAGAGGAUAUACAUGAGGAUCACCCAUGUUAUUAACACGGCGAGCUCCAAUACGUAGAAGGCUCAUUUA	123 nM	26.5 nM	–	–
AAGAAGUGAGGAUAUCGAAGACUGUCGAAAAGACAGUCGAACGAGAAGGCACAUGAGGAUCACCCAUGUAAGAA	24.1 nM	34.5 nM	–	–
AAGUAACAUGAGGAUCACCCAUGUGAGGAUAUGAUUUAAGUUGUAAAAGUAAUAAAGGUCAGAAGGUAUGUGAA	62.1 nM	61.1 nM	–	–
UAUGUAUUCGUAGGAUAUCCGUCGCCACCGUGUGGAGAAGGACGAACAUGAGGAUCACCCAUGUAUCAUGGUGUAGACAAUUUU	77 nM	135 nM	–	–
CGAUAGGACAGAGGAUAUACACAUGAGGAUCACCCAUGUGAUUACAAUUCUUAAGAUUCAAACAUGUAGAAGGCUGUCCUAUCG	9.25 nM	17.4 nM	–	–
CAAUUUAUGUCAGGAUAUACAAUACAAUGAUUAGUAGAAGGGAUUAAUACAUGAGGAUCACCCAUGUCAUGUGUCAUAGUAACC	23.9 nM	19.4 nM	–	–
CAGCUGAAAGUGAGGAUAUAGACUGCUUCGGCAGUCUAGAAGGCACAUGAGGAUCACCCAUGUCUCAACAGCUG	16.6 nM	70.2 nM	–	–
GGACGACACAUCUACAUGAGGAUCACCCAUGUCGAAAGACAUGAGGAUAUGCAUCCUAAUUGGAUGCAGAAGGCAUGGUCGUCC	–	–	1210 nM	70.3 nM
ACGUGUCGUGUAGGAUAUGACACAGGAAACUGGUCAGAAGGACAUGAGGAUCACCCAUGUAAAAUGUUUAAGAAUGACGUAUGC	49.3 nM	94.9 nM	–	–
CUGGUUAGUCAGGAUAUCGUGUGGGUAAUUGUACGAGAAGGGACGACAUGAGGAUCACCCAUGUGGUCUUUGGG	24.8 nM	56.2 nM	–	–
GUGGUUGUCGUAGGAUAUGUAGGAUAUUCCUACAUGAGGAUCACCCAUGUUCGCAUGGAAGAAGGACAGAAGGACGAUGACCAA	–	–	1160 nM	9.11 nM
GGAUAGGACAGAGGAUAUACCGAUAGGAUCUACUAUCGAAUAAUCCUCACAUGAGGAUCACCCAUGUAGAAGGCUGUCCUAUCG	21.3 nM	143 nM	–	–
UUUAUAUUCAGAGGAUAUUGAUGUUGUAUUUUACAAGAAGGCUGAUUGUUUUGUAAUGUUAUUAUACAUGAGGAUCACCCAUGU	–	–	22.1 nM	15.6 nM
GGUGGACAUGAGGAUCACCCAUGUGAGGAUAUCGGCUGGCUAGCGGCGGACGGCUUCUCGAGAAGGCGCAUUGU	57.8 nM	57.1 nM	–	–
GCCCGGCAUACAUGAGGAUCACCCAUGUCAGAAAGGGUAAUCAGAAGGUACUAUUAGAGAAAGAGUAAGGAUAUGAAGCCGGGC	–	–	599 nM	134 nM
AGUAUUGUAGGGUAUCCAACAUGAGGAUCACCCAUGUACCAGAGAAGGACCCAGGCAUUGCUUGGGUAGGAUAUCUGCGCAUCA	18.4 nM	193 nM	–	–
GAGGACUGUGCAGGAUAUACAUGAGGAUCACCCAUGUAGGUCGGUUCGAAAGUAGAAGGGCACGAUUGUCGAUAGCACGCGUGA	97.5 nM	39.2 nM	–	–
CCGUCCUGAGGAUAUCCACCCUCAUACAUGAGGAUCACCCAUGUUCACCUUUGGGUUCCCGGAGAAGGCAGUUUUC	80.2 nM	109 nM	–	–
GGACGUCAGAUUAACAUGAGGAUCACCCAUGUCUUUUGACAUGAGGAUAUGCAACGUAAUUCGUUGCAGAAGGCAUGGACGUCC	–	–	1010 nM	89.8 nM
AUUAUACAUGAGGAUCACCCAUGUAAUUAAUUAAUUAAGAUCAAGGAUAUCAGCUCGUUUAGAGCUGAGAAGGUGAUCACAUGU	–	–	356 nM	295 nM

Sequence	apparent Kd [1]	apparent Kd [2]	apparent Kd [3]	apparent Kd [4]
AAAGACAUGAGGAUCACCCAUGUCGGUAUAACUUAAGCGUCACAGGAUAUGUUACGAAAUUAUGGACAGAAGGGUGAGCUGUGG	–	–	23.8 nM	9.02 nM
AAAAGUCGAGGAUAUGCAAAAUGAUUGCGAAAGCAAUCAAAACAUGAGGAUCACCCAUGUAGAAGGCGACAAAA	21.3 nM	13.9 nM	–	–
GGGUACAUCGGAGGAUAUCAUGUAAAUACAUGAGGAUCACCCAUGUCGAUGGAGACAUCGGAGAUUGAGAAGGCCGAUGAACCG	–	–	165 nM	8.52 nM
CGCUAAGAGAACGAUACGAGAAGACAUGAGGAUCACCCAUGUAGAAGGACAACGGAAUAAACGUUGUAGGAUAUACAUUUAGCG	16.9 nM	19.8 nM	–	–
UUGAGGUCAGGAUAUGCAUGGCGGGACUUGCGUCGUGGCGUGCAGAAGGGACAUGAGGAUCACCCAUGUGGAGU	145 nM	236 nM	–	–
UUUAUGUAAGAGAAGGAGGACUUCAUGAGGAUCACCCAUGUGUUAGUACUUAGGAUAUUUGACAACAUGAGGAUCACCCAUGUC	–	–	59.9 nM	58.4 nM
AGAUAAGUCACAGGAUAUUCCUACAUUAAUAUGGAAGAAGGGUGAGCAUGAUUCGAUACAUGAGGAUCACCCAUGUAUCCGCGA	–	–	78.4 nM	19.7 nM
AACUGACAUGAGGAUCACCCAUGUCAGGAUAUGACUUCAAAAUAAAAAUAAAAUGAUGUCAGAAGGGACAUGAA	13.3 nM	12 nM	–	–
GUCGUGUUAGGAUAUGGCAACGGCGGCGAAAGUUGUUGUUGUUAGAAGGAACAUGAGGAUCACCCAUGUAUGAC	37.7 nM	113 nM	–	–
GGGUACAUCGGAGGAUAUCAUGUAAAUACAUGAGGAUCACCCAUGUUGAUGGAGACAUCGGAGAUUGAGAAGGCCGAUGUACCG	–	–	41.9 nM	6.03 nM
CAAUUUAUAACAGGAUAUGUAUUACAAUAGUUAAUAGAAGGGUUUAAUACAUGAGGAUCACCCAUGUCAUGUGUCAUAAUUACC	33.5 nM	28.8 nM	–	–
UGGACUGGGCAGAAGGGACAUGAGGAUCACCCAUGUCUUGGGCUACUUCAGUCAGGAUAUGCCCAUUGAAUAUCCGAGCAUCAA	13.7 nM	77.4 nM	–	–
CUUUAUGUUGAGGAUAUGCACCAGCUCACUGACGCAGAAGGCGACACAUGAGGAUCACCCAUGUCAGUUCGCGU	17.6 nM	17.8 nM	–	–
CUUUAGUGAGGAUAUGUGGCUUCGAUCGUGAGAUCGAGGCUACAGAAGGCACAUGAGGAUCACCCAUGUUCCUU	14.5 nM	32.9 nM	–	–
UUUUAACAUGAGGAUCACCCAUGUCGUUCAAAUCAAGGAUAUCAAGCGUGUGCACACGCCUGAGAAGGUGAAGCUC	–	–	55.8 nM	98.9 nM
CGUGCGUAUGUGAGGAUAUGCUGGUCCUUGGAUCGGCAGAAGGCACAUGAGGAUCACCCAUGUGGUGUCGUUCC	42.8 nM	274 nM	–	–
UGCUGUGUCAGAGGAUAUCUACUAAUAAUCCAUUGCAAAUAGCGAUGGACAUGAGGAUCACCCAUGUAGAAGGCUGUCACAGCA	110 nM	120 nM	–	–
GCGAAUUAGUGAGGAUAUACAUAAUUUAAAACUGUAGAAGGCACAAUCCUCAAGACAUGAGGAUCACCCAUGUGAUAUUAAGCU	46 nM	158 nM	–	–
UAUUUACAUGAGGAUCACCCAUGUUAGGAUAUGUUUCUAUCGUCGAAAGAUGAUAUUUGCAGAAGGGACUUUAU	27.6 nM	25.1 nM	–	–
GAAAACGCAGAGGAUAUUUCAGAUCCUAGCUGCAAAGAAGGCUGCACAUGAGGAUCACCCAUGUGGUCCUGAAG	65.1 nM	155 nM	–	–
ACAGCGUGAGGAUAUACAUGAGGAUCACCCAUGUGUGGCAGGUUAUCCUGUCAUGAGUGUAGAAGGCACGCUGU	30 nM	90.7 nM	–	–
